KCNQ1 inh: blocks the human KCNQ1 potassium channel. P51787. CHO-K1 KCNQ1, FluxOR thallium flux fluorescence; stronger effect = higher value. B-score at 10 µM. actives 1.3% (n = 310,000);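 active = compounds whose thallium flux B-score, printed positive for inhibition, exceeds three library SD while starting fluorescence stays within three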;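 note: channel opened by potassium depolarization with thallium stimulus after 20 min compound exposure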
Kir21 inh: blocks the mouse Kir2.1 inward-rectifier potassium channel | B-score at 10 µM | AID 1672 | HEK293-Kir2.1, FluxOR thallium flux fluorescence; stronger effect = lower value | actives 0.85% (n = 310,000) | P35561;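 active = fluorescence ratio B-score at or below minus 3 SD of library scores, with starting-brightness B-score within 2 SD, cut at about -4.2 in these data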;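 note: channel flux triggered by added potassium and thallium sulfate stimulus; B-score of peak minus minimum fluorescence over baseline after thallium stimulus; more negative B-score means stronger Kir2.1 block with less thallium influx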
KCNK9 inh: blocks the human KCNK9 two-pore domain potassium channel. Q9NPC2. HEK293 KCNK9, FluxOR thallium flux fluorescence; stronger effect = lower value. B-score at 10 µM. actives 1.2% (n = 310,000);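 active = ratio B-score over 3 SD below the library mean, with starting fluorescence within 5 SD of its mean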;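 note: negative B-score means less thallium flux so channel inhibition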
KCNQ1 act: potentiates or activates the human KCNQ1 potassium channel; AID 2648; CHO-K1 KCNQ1, thallium flux FluxOR fluorescence; stronger effect = higher value; B-score at 10 µM; actives 0.35% (n = 310,000);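 active = fluorescence ratio B-score, a plate-corrected score, at least three library SD, with initial intensity B-score within 5 SD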
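assay system = CHO-K1 cells stably expressing KCNQ1 | medium = assay buffer, equal DMSO in all wells | timing = 37 °C overnight plating, 90-min dark dye load, 20-min compound pretreatment | measured by = kinetic FluxOR thallium fluorescence, 10-s 1-Hz baseline, 110-s post-stimulus read | measure = fluorescence change relative to baseline, converted to B score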
KCNK3 inh: human KCNK3 channel inhibition, primary screen; CHO-KCNK3 thallium flux, FluxOR fluorescence; stronger effect = lower value; B-score at 10 µM; actives 0.84% (n = 340,000);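 active = B-score under library mean minus 4 SD, starting fluorescence ratio at most library mean plus 5 SD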;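 note: more negative B-score means stronger inhibition of thallium flux through KCNK3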
Target sequence (O14649 whole entry, looked up): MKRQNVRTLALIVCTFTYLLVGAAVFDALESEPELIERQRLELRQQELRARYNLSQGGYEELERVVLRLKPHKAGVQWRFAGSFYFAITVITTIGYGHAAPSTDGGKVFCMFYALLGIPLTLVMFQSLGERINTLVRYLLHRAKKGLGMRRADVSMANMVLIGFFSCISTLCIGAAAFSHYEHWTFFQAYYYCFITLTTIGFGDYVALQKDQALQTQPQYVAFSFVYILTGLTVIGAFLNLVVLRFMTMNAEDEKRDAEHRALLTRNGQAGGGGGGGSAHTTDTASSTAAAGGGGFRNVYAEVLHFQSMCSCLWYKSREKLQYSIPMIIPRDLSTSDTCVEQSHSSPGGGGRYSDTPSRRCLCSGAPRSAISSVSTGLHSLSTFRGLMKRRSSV
hERG rescue: hERG (human) protection from proarrhythmic block; Q12809; CHO-hERG, FluxOR thallium flux, dofetilide IC70 present; activation (rescue from dofetilide block), less the hit threshold, % at 10 µM; actives 0.51% (n = 310,000);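 active = activation above the mean of controls blocked by dofetilide plus 5 SD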;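 note: thallium influx through hERG after potassium depolarization seen as dye fluorescence rise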
Of the large screens only hits and unclear results are named; the others gave an inactive call. Most compounds without a hit are left out; they make up all but 3.8% or so of the library.

CC(NCCS(=O)(=O)c1ccc(Cl)cc1)c1cccc(Cl)c1 (configuration not stated)	Kir21 inh -12.9
O=C(CN1c2cccc3cccc(c23)S1(=O)=O)Nc1ccccc1F	none
CC(=O)c1ccc(NC(=O)CN2CCC(NC(=O)C3CCCCC3)CC2)cc1	hERG rescue 6.1
COc1cc(C2Nc3ccccc3C(=O)N2c2ccccc2)ccc1O (configuration not stated)	none
CC(C)CC(C(=O)NC1CCCCC1)N(Cc1ccccc1)C(=O)c1snc(C(N)=O)c1N (configuration not stated)	KCNQ1 inh 6
Oc1ccc(Nc2nc(NCC3CCCO3)c3ccccc3n2)cc1 (configuration not stated)	Kir21 inh -7.8
O=c1c2ccccc2ncn1-c1ccc(Br)cc1[N+](=O)[O-]	none
Cc1ccc(S(=O)(=O)NCCS(=O)(=O)N2CCN(c3ccccc3)CC2)cc1	none
COC(=O)C1=C(Nc2ccccc2NS(=O)(=O)c2ccc(C(F)(F)F)cc2Cl)CSC1	KCNQ1 inh 6
O=c1c2cccnc2[nH]c(=S)n1CCC1=CCCCC1	KCNQ1 act 27, hERG rescue 30.8
NC(=O)c1ccsc1NC(=O)COC(=O)CSc1ccc(Cl)cc1	none
O=C(CSc1ncn[nH]1)NCCC(c1ccccc1)c1ccccc1	Kir21 inh -5.21
Nc1c(C2CCCCC2)c(=O)on1C(=O)c1ccccc1	none (no result: KCNQ1 inh, Kir21 inh, KCNK9 inh, KCNQ1 act, hERG rescue)
CCCCCCCC(=O)Nc1ccc(C(=O)N/N=C/c2cccc([N+](=O)[O-])c2)cc1	hERG rescue 8.9
O=C(NCCCc1ccccc1)c1ccc([N+](=O)[O-])cc1Cl	none
Cc1sc2nc(CN3CCN(c4ccc(O)cc4)CC3)[nH]c(=O)c2c1C	none
N#C/C(=C(/O)CCl)c1nc2c(s1)CCc1ccccc1-2	KCNQ1 inh 6
CCCCNC(C(=O)Nc1ccc(Cl)c([N+](=O)[O-])c1)c1ccccc1 (configuration not stated)	none
O=C(COC(=O)C1CC(=O)N(Cc2ccco2)C1)c1ccc(OC(=O)c2ccccc2)cc1 (configuration not stated)	Kir21 inh -6.21
CCN1CCN(Cc2cc(=O)oc3cc4c(cc23)CCC4)CC1	KCNQ1 inh 8
FC(F)(F)c1ccc(Cl)c(N/N=C/c2ccc(N3CCOCC3)s2)c1	KCNK9 inh -6.9
COc1cc(/C=N/O)cc(Br)c1OCC(=O)NCc1ccccc1	Kir21 inh -6
Cc1ccc(Sc2c(CO)c(-c3ccccc3)nn2C)cc1	none
COc1ccc(OC)c(CN2CCN(CCc3ccccc3)C(CCO)C2)c1 (configuration not stated)	none
CCCN1CCN(CCNC(=O)Nc2cc(C)ccc2C)CC1	none
O=C(Cn1c(CO)nc2ccccc21)NCCc1ccccc1	hERG rescue 7.3
COc1cc(C(Nc2ccccn2)c2ccc3ccc(C)nc3c2O)cc(OC)c1O (configuration not stated)	none
O=C(CSc1nc2ccccc2n1Cc1ccc(Cl)cc1)N/N=C/c1ccc(C(=O)O)cc1	KCNK9 inh -6.8
CCCCn1nnc(NC(=S)NC(=O)c2ccc(-c3cccc(Cl)c3Cl)o2)n1	hERG rescue 7.4
Cc1nn(-c2ccccc2)c(N)c1C1(O)C(=O)Nc2ccccc21 (configuration not stated)	none
Cc1cc(S(=O)(=O)Nc2ccc(C(=O)NCc3cccnc3)cc2)ccc1F	none
CN(CCC#N)C(=O)COC(=O)c1c2c(nc3ccccc13)/C(=C\c1ccco1)CC2	KCNK3 inh -8.87 (no result: KCNQ1 inh, Kir21 inh, KCNK9 inh, KCNQ1 act, hERG rescue)
COc1ccc(C(=O)Nc2cccc(OC(=O)c3ccc(C)c(C)c3)c2)cc1	KCNQ1 inh 6
Cc1ccc(S(=O)(=O)NC(C)CCc2ccccc2)cc1 (configuration not stated)	Kir21 inh -4.8
CCN(CC)C(=O)CSc1nc2c(sc(=S)n2-c2ccccc2)c(=O)n1-c1ccc(OC)c(OC)c1	none
C#CCOCCOCCOCCNc1nc(N2CCN(C(=O)[C@H](CCC(=O)O)n3cc([C@@H](N)[C@H](C)CC)nn3)CC2)nc(N2CCN(C(=O)[C@H](CCC(=O)O)n3cc([C@@H](N)CC(N)=O)nn3)CC2)n1	none (no result: KCNQ1 inh, Kir21 inh, KCNK9 inh, KCNQ1 act, hERG rescue)
N#Cc1nc(COc2ccc(Cl)cc2Cl)oc1N1CCN(c2ccccc2)CC1	KCNK9 inh -6.61
CNC[C@@H](Cc1ccccc1)NC[C@@H](CC1CCCCC1)NCCCc1ccccc1	KCNQ1 inh 7, Kir21 inh -11, KCNK9 inh -8.1
Cc1ccc(C)c(S(=O)(=O)NCCOC(=O)Nc2sc(=S)n(C)c2C)c1	none
COc1ccc(NC(=O)CN2C(=O)S/C(=C/c3cccn3-c3ccc(C(=O)O)cc3)C2=O)cc1	hERG rescue 16
Cc1c(NC(=O)c2cccc(NC(=O)COc3cccc(Br)c3)c2)c(=O)n(-c2ccccc2)n1C	none (no result: KCNQ1 inh, Kir21 inh, KCNK9 inh, KCNQ1 act, hERG rescue)
CCC[C@H]1COCCS(=O)(=O)N1Cc1ccc(Br)cc1	Kir21 inh -6.1 (no result: KCNK3 inh)
CCOC(=O)C1(Cc2ccccc2Cl)CCN(C(=O)c2cnccn2)CC1	none

Screening data deposited in PubChem BioAssay by Johns Hopkins Ion Channel Center.
